Screening results from PubChem BioAssay.
KCNK3 inh = human KCNK3 channel inhibition, primary screen | 0.84% of 340,000 active | O14649 | AID 602410 | B-score at 10 µM | CHO-KCNK3 thallium flux, FluxOR fluorescence; stronger effect = lower value;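 active means B-score under library mean minus 4 SD, starting fluorescence ratio at most library mean plus 5 SD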;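 further: more negative B-score means stronger inhibition of thallium flux through KCNK3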
KCNQ1 block = blocks the human KCNQ1 potassium channel | CHO-K1 KCNQ1, FluxOR thallium flux fluorescence; stronger effect = higher value | B-score at 10 µM | 1.3% of 310,000 active;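 active means compounds whose thallium flux B-score, printed positive for inhibition, exceeds three library SD while starting fluorescence stays within three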;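 further: channel opened by potassium depolarization with thallium stimulus after 20 min compound exposure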
Target sequence (P51787 whole entry, looked up): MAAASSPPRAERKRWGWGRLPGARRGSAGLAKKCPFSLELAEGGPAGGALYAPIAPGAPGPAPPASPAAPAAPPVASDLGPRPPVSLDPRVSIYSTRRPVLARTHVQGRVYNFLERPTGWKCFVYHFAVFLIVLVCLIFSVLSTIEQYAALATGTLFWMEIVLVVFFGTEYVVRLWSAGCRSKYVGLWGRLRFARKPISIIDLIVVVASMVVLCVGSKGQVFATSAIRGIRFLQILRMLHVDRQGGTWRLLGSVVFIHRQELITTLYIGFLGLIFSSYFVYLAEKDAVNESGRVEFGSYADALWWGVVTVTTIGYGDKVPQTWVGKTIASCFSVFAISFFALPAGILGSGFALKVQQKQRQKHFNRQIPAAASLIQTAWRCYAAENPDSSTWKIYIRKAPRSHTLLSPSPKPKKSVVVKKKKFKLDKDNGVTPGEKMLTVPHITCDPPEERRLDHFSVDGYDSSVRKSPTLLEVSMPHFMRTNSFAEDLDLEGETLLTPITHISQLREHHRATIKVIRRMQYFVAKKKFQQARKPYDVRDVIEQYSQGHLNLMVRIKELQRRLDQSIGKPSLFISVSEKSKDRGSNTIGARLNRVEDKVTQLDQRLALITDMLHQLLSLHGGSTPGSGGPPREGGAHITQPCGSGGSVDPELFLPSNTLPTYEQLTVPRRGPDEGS
KCNK9 inh = human KCNK9 channel inhibition; Q9NPC2; 1.2% of 310,000 active; HEK293 KCNK9, FluxOR thallium flux fluorescence; stronger effect = lower value; B-score at 10 µM;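 active means ratio B-score over 3 SD below the library mean, with starting fluorescence within 5 SD of its mean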;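 further: negative B-score means less thallium flux so channel inhibition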
KCNQ1 pot = human KCNQ1 channel potentiation or activation | AID 2648 | CHO-K1 KCNQ1, thallium flux FluxOR fluorescence; stronger effect = higher value | 0.35% of 310,000 active | P51787 | B-score at 10 µM;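 active means fluorescence ratio B-score, a plate-corrected score, at least three library SD, with initial intensity B-score within 5 SD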
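Assay system: CHO-K1 cells stably expressing KCNQ1. Medium: assay buffer for compound exposure, DMSO matched across wells. Timing: 37 °C overnight plating, 90-min dark dye load, 20-min compound pretreatment. Signal: kinetic FluxOR fluorescence, 10 s baseline plus 110 s post-stimulus.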
Kir21 inh = inhibitors of mouse Kir2.1 inward-rectifier potassium channel; B-score at 10 µM; P35561; 0.85% of 310,000 active; HEK293-Kir2.1, FluxOR thallium flux fluorescence; stronger effect = lower value;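 active means fluorescence ratio B-score at or below minus 3 SD of library scores, with starting-brightness B-score within 2 SD, cut at about -4.2 in these data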;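 further: channel flux triggered by added potassium and thallium sulfate stimulus; B-score of peak minus minimum fluorescence over baseline after thallium stimulus; more negative B-score means stronger Kir2.1 block with less thallium influx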
hERG protect = hERG (human) protection from proarrhythmic block; activation (rescue from dofetilide block), less the hit threshold, % at 10 µM; AID 1511; 0.51% of 310,000 active; CHO-hERG, FluxOR thallium flux, dofetilide IC70 present;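 active means activation above the mean of controls blocked by dofetilide plus 5 SD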;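 further: thallium influx through hERG after potassium depolarization seen as dye fluorescence rise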
The depositor's hits bear a star; i = inactive; / = no result shown. Most compounds without a hit are left out; they make up all but 3.8% or so of the library.

SMILES	KCNK3 inh	KCNQ1 block	KCNK9 inh	KCNQ1 pot	Kir21 inh	hERG protect
Cc1csc(=O)n1CC(=O)Nc1ccc(Cl)cc1F	i	/	/	/	/	/
CS(=O)(=O)N(Cc1ccc(Cl)cc1)c1ccc(C(=O)NCc2ccccn2)cc1	i	i	i	i	-0.43	-10
C=CC[C@@H](CC(=O)NCCO)C(=O)N[C@@H](COC(=O)[C@@H](CC=C)CC(=O)OC(C)(C)C)Cc1c[nH]c2ccccc12	i	/	/	/	/	/
Cc1ccc(CC(=O)Nc2cc(C)on2)cc1	i	i	i	i	0.06	-4
O=c1cc(Cl)c(-c2ccccc2)nn1Cc1ccc(Cl)cc1	i	i	i	i	0.69	-4
CCOC(=O)c1c(N)sn(-c2ccccc2)c1=S	i	i	i	i	0.84	-4
CC(=O)C1=C(C)NC(SCC(=O)Nc2nc3ccccc3s2)=C(C#N)C1c1ccc(Cl)cc1 (stereo not given)	i	7*	i	i	-0.01	-8
Cc1ccc(C(=O)NC(=S)N2CCN(c3cc(C)ccc3C)CC2)cc1	i	i	i	i	0.05	7.7*
CCCCN1C2=C(C(=O)CCC2)C(c2ccc(Cl)c(Cl)c2)C2=C1c1ccccc1C2=O (stereo not given)	-9.9*	i	i	i	-1.1	-9
CC(C)C(CCNCc1ccccn1)c1ccc(Cl)cc1 (stereo not given)	i	i	i	i	-4.4*	-4
O=C(NC(=S)Nc1nc2ccc(F)cc2s1)c1ccco1	i	i	i	47*	0.15	40*
Cc1ccc(C)c(OCCCCN2CCNCC2)c1C	i	i	i	i	-2.5	-8
Cc1cccc(OCC(O)Cn2c(=N)n(Cc3ccccc3)c3ccccc32)c1 (stereo not given)	i	i	i	i	-10*	-28
COCCCNC(=O)/C=C1\Sc2ccccc2N(Cc2ccccc2F)C1=O	i	i	i	i	0.12	-14
O=C(Cc1cccc(C(F)(F)F)c1)N1CCCC1	i	i	i	i	-0.24	-12
CC(C)c1cccc(C(C)C)c1OCCCCCN1CCOCC1	i	i	i	i	-5.1*	-6
CC(=O)CCCCn1cnc2c1c(=O)n(C)c(=O)n2C	/	i	i	i	0.29	-4
Oc1[nH]c2c(Cl)cc(Cl)cc2c1N=NC(=S)NCC1CCCO1 (stereo not given)	i	i	i	52*	0.84	12*
CCn1c(SCC(=O)NC2CC2)nnc1-c1ccc(F)cc1	i	i	i	i	0.11	-5
O=C(OCCc1cc2ccccc2c(=O)o1)c1cccc(Br)c1	-8.8*	/	/	/	/	/
Brc1nnc2n1-c1ccccc1Sc1ccccc1-2	i	i	i	i	-6*	-8
O=C(Nc1ccc(-c2nnc3n2CCCCC3)cc1)c1cc2ccccc2o1	i	i	i	i	0.54	-26
COc1cc(NC(=O)c2cc3cccc(OC)c3o2)cc(C(=O)Nc2cccc(C(F)(F)F)c2)c1	i	7*	i	i	0.65	-26
O=C(Nc1cc([N+](=O)[O-])ccc1O)c1cccc([N+](=O)[O-])c1	i	7*	i	i	0.58	-9
CCN(CC)CC#CCC(O)(c1ccccc1)c1ccccc1	i	i	i	i	-1.7	-20
SMILES	KCNK3 inh	KCNQ1 block	KCNK9 inh	KCNQ1 pot	Kir21 inh	hERG protect
CCOC(=O)CSc1nc2c([nH]c3ccccc32)c(=O)n1C	i	i	i	i	0.54	6.7*
O=[N+]([O-])c1ccc2nc(/C=C/c3ccc(Cl)cc3)[nH]c2c1	i	11*	i	i	0.67	-14
Cc1ccc(NC(=O)CSc2ncc3ccccn23)cc1C	i	i	i	i	-2	5.9*
CCC(=O)Nc1cc(OC)cc(OC)c1	i	i	i	i	-1.7	-10
COc1cc(C(=O)N/N=C/c2ccc(OC(=O)c3ccccc3Cl)c(OC)c2)ccc1O	i	6*	i	i	0.1	-18
CCN(C[C@H]1N[C@@](CC)(C(=O)OC)[C@H]2C(=O)N(Cc3ccccc3)C(=O)[C@@H]12)S(=O)(=O)c1ccc(C(C)(C)C)cc1	i	/	/	/	/	/
Clc1ccc2c(c1)-c1nnc(Br)n1-c1ccccc1S2	i	i	i	i	-7.2*	-12
C/C(=N\NC(=O)c1nn(C)c(C)c1Br)c1ccc(NC(=O)c2ccoc2C)cc1	i	i	-7.9*	i	-0.75	-5
c1ccc(Nc2nc(NCc3ccco3)c3ccccc3n2)cc1	i	i	i	i	-17*	-23
CCOC(=O)c1c2c(n(-c3ccc(OC)cc3)c1C)C(=O)C(=O)c1ccccc1-2	i	/	/	/	/	/
Cc1cc(C)n(-c2c(C)[nH]c3ccccc23)n1	i	i	i	i	-4.2*	-4
CCOC(=O)CSc1cc(C(F)(F)F)nc(-c2ccccn2)n1	i	i	i	i	2.3	-7
C=CCc1ccc(OCCCCOc2ccc(C(=O)O)cc2)c(OC)c1	i	i	i	i	0.79	-4
CCCc1cc(=O)[nH]c(SCC(=O)N(Cc2ccccc2)C(C)C)n1	i	i	-7*	i	0.41	-5
COc1ccccc1C(=O)NC(=O)COC(=O)C1CC1C (stereo not given)	i	i	i	i	4.8	-7
CSC(C(=O)c1cc2ccccc2o1)c1ccccc1 (stereo not given)	i	i	i	15*	-1	-6
Cc1nn(CC2CC2)c(=O)n1-c1ccc(F)cc1	i	i	i	10*	0.51	0
COc1ccc(-c2noc(CCC(=O)N3CCN(c4ccccc4Br)CC3)n2)cc1	i	/	/	/	/	/
Cc1cc(C(=O)NC2CCCc3c2cnn3-c2ccc(C(C)(C)C)cc2)n[nH]1 (stereo not given)	i	i	i	i	0.91	-5
COc1cccc(CNC(=O)[C@H](C)NC(=O)C2CCN(S(=O)(=O)c3ccccc3)CC2)c1	i	i	i	i	1.8	-8
CCOc1cc(/C=N/NC(=O)CN2CCCCC2)ccc1OCc1ccc(Cl)cc1	i	i	i	i	-0.18	-7
